Results: ChEMBL document CHEMBL3227946, “Antianaphylactic agents. 1. 2-(Acylamino)oxazoles” (1979)
Activity calls are given as the source filed them. The rule behind the calls is not given here.

What was measured:
[1] = Antianaphylactic activity in human chopped lung treated with atopic serum isolated from patients allergic to cocksfoot pollen assessed as inhibition of antigen-induced histamine release at 10 ug/mL after 15 mins relative to control; assay type: functional; conditions: 0.25 h
Outline: (§1)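 Surgical human lung (bronchial carcinoma resections) was washed in Hank's, chopped into 0.5-mm cubes and incubated for 18 h at 18 °C with atopic serum from cocksfoot pollen-allergic patients. Tissue was washed, equilibrated in Tyrode's at 37 °C and challenged with saline pollen extract ± compound for 15 min. Histamine or SRS-A in the supernatant was bioassayed on guinea pig ileum. Values are % inhibition, mean of four samples.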

[2] = Antianaphylactic activity in ovalbumin sensitized albino guinea pig chopped lung assessed as inhibition of antigen-induced histamine release at 10 ug/mL after 15 mins relative to control; assay type: functional, Cavia porcellus
Outline: (§2)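 Lungs were perfused with Tyrode's, chopped into 0.5-mm cubes and split into 100-mg aliquots. Aliquots were challenged with antigen ± compound and rocked at 37 °C for 15 min. Unchallenged controls gave spontaneous release. Supernatant histamine or SRS-A was bioassayed on guinea pig ileum against standards. Values are % inhibition, mean of four samples.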

Cavia porcellus [3] = experiment: Antianaphylactic activity in ovalbumin/ovalbumin aerosol sensitized guinea pig bronchospasm model assessed as ratio of mean collapse time after pretreatment with compound in presence of mepyramine to mean collapse time of control animal at 2 x 100 mg/kg, po compound administered prior to antigen challenge by Herxheimer test; assay type: functional
Outline: (§3)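 Ovalbumin-sensitized male guinea pigs were exposed in a chamber to ovalbumin aerosol (1% w/v) until a convulsive cough; that time is the collapse time. Compound was given orally either 2 h before challenge or in two doses at 0.5 and 3 h before. Where used, mepyramine was given at 0.5 mg/kg sc 0.5 h before. Ratio is mean collapse time of treated animals over that of controls.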

Rattus norvegicus = experiment: Antianaphylactic activity in antiovalbumin IgE serum-treated Wistar rat at 2 x 100 mg/kg, po administered 2.5 hrs prior to ovalbumin challenge measured after 45 mins by passive cutaneous anaphylaxis test; assay type: functional, organism-based; set-up: dose 100 mg/kg; conditions: in the assay text read “2 hrs and again 30 mins prior to” for “2.5 hrs prior to”
Outline: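 Female Wistar rats, shaved and lightly anaesthetized, received an intradermal abdominal injection of diluted rat antiovalbumin IgE serum. After 24 h they were challenged iv with ovalbumin mixed with dye. Compound was given at 2 h and again at 30 min before challenge. Rats were killed 45 min after challenge and the blue area on the inner skin surface was measured.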

[4] = Antianaphylactic activity in ovalbumin sensitized albino guinea pig chopped lung assessed as inhibition of antigen-induced slow-reacting substance of anaphylaxis release at 10 ug/mL after 15 mins relative to control; assay type: functional, Cavia porcellus; outline: as §2
Cavia porcellus [5] = experiment: Antianaphylactic activity in ovalbumin/ovalbumin aerosol sensitized guinea pig bronchospasm model assessed as ratio of mean collapse time after pretreatment with compound to mean collapse time of control animal at 2 x 100 mg/kg, po compound administered prior to antigen challenge by Herxheimer test; assay type: functional; outline: as §3
[6] = Antianaphylactic activity in human chopped lung treated with atopic serum isolated from patients allergic to cocksfoot pollen assessed as inhibition of antigen-induced slow-reacting substance of anaphylaxis release at 10 ug/mL after 15 mins relative to control; assay type: functional; conditions: 0.25 h; outline: as §1
Cavia porcellus [7] = experiment: Antianaphylactic activity in ovalbumin/ovalbumin aerosol sensitized guinea pig bronchospasm model assessed as ratio of mean collapse time after pretreatment with compound to mean collapse time of control animal at 0.5 mg/kg, sc by Herxheimer test; assay type: functional; conditions: route subcutaneous
Outline: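 Ovalbumin-sensitized male guinea pigs were given mepyramine at 0.5 mg/kg sc 0.5 h before exposure to ovalbumin aerosol (1% w/v) in a chamber. Collapse time is the time to a convulsive cough. Ratio is mean collapse time of mepyramine-treated animals over that of controls.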

Cavia porcellus [8] = experiment: Antianaphylactic activity in ovalbumin/ovalbumin aerosol sensitized guinea pig bronchospasm model assessed as ratio of mean collapse time after pretreatment with compound in presence of mepyramine to mean collapse time of control animal at 1 x 2 mg/kg, po compound administered prior to antigen challenge by Herxheimer test; assay type: functional; outline: as §3
Cavia porcellus [9] = experiment: Antianaphylactic activity in ovalbumin/ovalbumin aerosol sensitized guinea pig bronchospasm model assessed as ratio of mean collapse time after pretreatment with compound to mean collapse time of control animal at 1 x 2 mg/kg, po compound administered prior to antigen challenge by Herxheimer test; assay type: functional; outline: as §3

SMILES	inhibition at 10 µg/mL [1]	inhibition (INH) [2]	Ratio (Cavia porcellus [3])	Activity (Rattus norvegicus)	inhibition (INH) [4]	Ratio (Cavia porcellus [5])	inhibition at 10 µg/mL [6]	Ratio (Cavia porcellus [7])	Ratio (Cavia porcellus [8])	Ratio (Cavia porcellus [9])
CCCCC(=O)N(CCC)c1nc(C)co1	0%	48%	5.8	inactive	55%	0.8	38%			
CCCCN(C(=O)C1CC1)c1nc(C)co1	0%	22%	13.9	inactive	46%	12.2	72%			
CCCCN(C(=O)C1CCC1)c1nc(C)co1	0%	34%	7.4	inactive	74%	1.5	55%			
CCCCN(C(=O)C(C)C)c1nc(C)co1 [ISAMOXOLE]	23%	38%	5.9	inactive	54%	4.6	93%			
COc1ccc(CN(CCN(C)C)c2ccccn2)cc1 [PYRILAMINE]								3.7		
CCCCN(C(=O)C(C)(C)C)c1nc(C)co1	37%	0%	7.7	inactive	23%	4.4	23%			
CCCCCC(=O)N(CCC)c1nc(C)co1	44%	44%	4.7	inactive	47%	1.4	47%			
CCCCN(C(=O)CCC)c1nc(C)co1	14%	33%	6.4	inactive	52%	4.3	88%			
CN1CCC(=C2c3ccccc3CC(=O)c3sccc32)CC1 [KETOTIFEN]	23%						100%		7.2	4.2
